Assays:
L1210 [1] = assay: Antitumor activity against mouse L1210 cells allografted in CDF1 mouse assessed as increase in life span at 40 mg/kg, ip relative to control; assay type: functional; details: route intraperitoneal
How it was run: (§1)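 Female CDF1 mice, 11-12 weeks old, inoculated ip on day 0 with 0.1 mL L1210 suspension (1.43×10^6 cells/mL). Drug purified by preparative HPLC, dissolved in sterile 0.85% saline, injected ip within 15 min on days 1, 5 and 9. Ten mice per dose; ten untreated controls. Read-out: % increase in mean life span over controls; ≥25% counted as active; test run in duplicate.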

L1210 [2] = assay: Antitumor activity against mouse L1210 cells allografted in CDF1 mouse assessed as increase in life span at 20 mg/kg, ip relative to control; assay type: functional; details: route intraperitoneal; how it was run: as §1
L1210 [3] = assay: Antitumor activity against mouse L1210 cells allografted in CDF1 mouse assessed as increase in life span at 10 mg/kg, ip relative to control; assay type: functional; details: route intraperitoneal; how it was run: as §1
L1210 [4] = assay: Antitumor activity against mouse L1210 cells allografted in CDF1 mouse assessed as increase in life span at 5 mg/kg, ip relative to control; assay type: functional; details: route intraperitoneal; how it was run: as §1
L1210 [5] = assay: Antitumor activity against mouse L1210 cells allografted in CDF1 mouse assessed as increase in life span at 60 mg/kg, ip relative to control; assay type: functional; details: route intraperitoneal; how it was run: as §1
Mus musculus [6] = assay: Toxicity in mouse L1210 cells allografted CDF1 mouse assessed as change in body weight between day 1 and day 5 at 40 mg/kg, ip dosed on days 1 and 5; assay type: organism-based; design: dose 40 mg/kg, route intraperitoneal; details: in vivo
How it was run: (§2)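 Female CDF1 mice, 11-12 weeks old, were given 0.1 mL L1210 suspension ip (1.43×10^6 cells/mL) on day 0. Drug was purified by preparative HPLC, dissolved in sterile 0.85% saline and given ip within 15 min, on days 1, 5 and 9. Ten mice per dose, with ten untreated controls. Weights on days 1, 5 and 9. Value is the mean body-weight change of treated minus control, in grams.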

Mus musculus [7] = assay: Toxicity in mouse L1210 cells allografted CDF1 mouse assessed as change in body weight between day 1 and day 5 at 20 mg/kg, ip dosed on days 1 and 5; assay type: organism-based; design: dose 20 mg/kg, route intraperitoneal; details: in vivo; how it was run: as §2
Mus musculus [8] = assay: Toxicity in mouse L1210 cells allografted CDF1 mouse assessed as change in body weight between day 1 and day 5 at 10 mg/kg, ip dosed on days 1 and 5; assay type: organism-based; design: dose 10 mg/kg, route intraperitoneal; details: in vivo; how it was run: as §2
Mus musculus [9] = assay: Toxicity in mouse L1210 cells allografted CDF1 mouse assessed as change in body weight between day 1 and day 5 at 5 mg/kg, ip dosed on days 1 and 5; assay type: organism-based; design: dose 5 mg/kg, route intraperitoneal; details: in vivo; how it was run: as §2
Mus musculus [10] = assay: Toxicity in mouse L1210 cells allografted CDF1 mouse assessed as change in body weight between day 1 and day 9 at 40 mg/kg, ip dosed on days 1, 5 and 9; assay type: organism-based; design: dose 40 mg/kg, route intraperitoneal; details: in vivo; how it was run: as §2
Mus musculus [11] = assay: Toxicity in mouse L1210 cells allografted CDF1 mouse assessed as change in body weight between day 1 and day 9 at 20 mg/kg, ip dosed on days 1, 5 and 9; assay type: organism-based; design: dose 20 mg/kg, route intraperitoneal; details: in vivo; how it was run: as §2
Mus musculus [12] = assay: Toxicity in mouse L1210 cells allografted CDF1 mouse assessed as change in body weight between day 1 and day 9 at 10 mg/kg, ip dosed on days 1, 5 and 9; assay type: organism-based; design: dose 10 mg/kg, route intraperitoneal; details: in vivo; how it was run: as §2
Mus musculus [13] = assay: Toxicity in mouse L1210 cells allografted CDF1 mouse assessed as change in body weight between day 1 and day 9 at 5 mg/kg, ip dosed on days 1, 5 and 9; assay type: organism-based; design: dose 5 mg/kg, route intraperitoneal; details: in vivo; how it was run: as §2
Mus musculus [14] = assay: Toxicity in mouse L1210 cells allografted CDF1 mouse assessed as change in body weight between day 1 and day 5 at 60 mg/kg, ip dosed on days 1 and 5; assay type: organism-based; design: dose 60 mg/kg, route intraperitoneal; details: in vivo; how it was run: as §2
Mus musculus [15] = assay: Toxicity in mouse L1210 cells allografted CDF1 mouse assessed as change in body weight between day 1 and day 9 at 60 mg/kg, ip dosed on days 1, 5 and 9; assay type: organism-based; design: dose 60 mg/kg, route intraperitoneal; details: in vivo; how it was run: as §2
[16] = Half life in water at 2.6 mg/ml at 37 degC by UV-HPLC analysis; assay type: physicochemical
[17] = Stability of the compound in water assessed as compound remaining at 2.6 mg/ml at 37 degC after 7 hrs by UV-HPLC analysis; assay type: physicochemical; details: read-out: Stability
[18] = Stability of the compound in water assessed as compound remaining at 2.6 mg/ml at 37 degC after 4 hrs by UV-HPLC analysis; assay type: physicochemical; details: read-out: Stability
[19] = Stability of the compound in water assessed as compound remaining at 2.6 mg/ml at 25 degC after 24 hrs by UV-HPLC analysis; assay type: physicochemical; details: read-out: Stability
[20] = Half life in water at 2.6 mg/ml at 25 degC by UV-HPLC analysis; assay type: physicochemical
Mus musculus [21] = assay: Toxicity in mouse L1210 cells allografted CDF1 mouse assessed as mortality at 5 to 60 mg/kg, ip; assay type: organism-based; design: dose 5-60 mg/kg, route intraperitoneal; details: in vivo
How it was run: (§3)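 L1210 ip implant (1.43×10^6 cells/mL, 0.1 mL) in female CDF1 mice, 11-12 weeks old. Freshly dissolved HPLC-purified drug in 0.85% saline given ip on days 1, 5 and 9; ten mice per dose. Toxicity scored as early death from acute toxicity, with body weights on days 1, 5 and 9 compared against untreated controls.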

L1210 [22] = assay: Antitumor activity against mouse L1210 cells allografted in CDF1 mouse assessed as increase in life span at 2.5 mg/kg, ip relative to control; assay type: functional; details: route intraperitoneal
How it was run: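 Female CDF1 mice, 11-12 weeks old, given 0.1 mL ip of L1210 cells at 1.43×10^6 cells/mL on day 0. Drug purified by preparative HPLC, dissolved in sterile 0.85% saline and injected ip within 15 min, on days 1, 5 and 9. Ten mice per dose, ten untreated controls. % ILS is the increase in mean life span over controls; ≥25% counted as active.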

Mus musculus [23] = assay: Toxicity in mouse L1210 cells allografted CDF1 mouse assessed as change in body weight between day 1 and day 5 at 2.5 mg/kg, ip dosed on days 1 and 5; assay type: organism-based; design: dose 2.5 mg/kg, route intraperitoneal; details: in vivo; how it was run: as §2
Mus musculus [24] = assay: Toxicity in mouse L1210 cells allografted CDF1 mouse assessed as change in body weight between day 1 and day 9 at 2.5 mg/kg, ip dosed on days 1, 5 and 9; assay type: organism-based; design: dose 2.5 mg/kg, route intraperitoneal; details: in vivo; how it was run: as §2
Mus musculus [25] = assay: Toxicity in mouse L1210 cells allografted CDF1 mouse assessed as mortality at 2.5 to 40 mg/kg, ip; assay type: organism-based; design: dose 2.5-40 mg/kg, route intraperitoneal; details: in vivo; how it was run: as §3
Half life in mice = details: mouse, in vivo

| Compound | ILS at 40 mg/kg (L1210 [1]) [%] | ILS at 20 mg/kg (L1210 [2]) [%] | ILS at 10 mg/kg (L1210 [3]) [%] | ILS at 5 mg/kg (L1210 [4]) [%] | Activity (Mus musculus [6]) [g] | Activity (Mus musculus [7]) [g] | Activity (Mus musculus [8]) [g] | Activity (Mus musculus [9]) [g] | Activity (Mus musculus [10]) [g] | Activity (Mus musculus [11]) [g] | Activity (Mus musculus [12]) [g] | Activity (Mus musculus [13]) [g] | further results |
| --- | --- | --- | --- | --- | --- | --- | --- | --- | --- | --- | --- | --- | --- |
| N=C(NC=O)NC(=O)N[C@@H]1O[C@H](CO)[C@@H](O)[C@H]1O | 85 | 56 | 33 | 17 | -0.8 | -1.9 | -1.6 | -1.2 | -4.7 | -3.8 | -3.4 | -2.6 | ILS at 60 mg/kg (L1210 [5]): 93%; Activity (Mus musculus [14]): -1.9 g; Activity (Mus musculus [15]): -4.3 g; half-life at 2.6 mg/ml [16]: 2 h; remaining at 7 h, 2.6 mg/ml [17]: 25%; remaining at 4 h, 2.6 mg/ml [18]: 31%; remaining at 24 h, 2.6 mg/ml [19]: 24%; half-life at 2.6 mg/ml [20]: 9 h; Activity (Mus musculus [21]): Non-toxic |
| Nc1ncn([C@@H]2O[C@H](CO)[C@@H](O)[C@H]2O)c(=O)n1 [AZACITIDINE] | 84 | 130 | 86 | 63 | -2.3 | -1.6 | -1.8 | -1 | -6.5 | -5.1 | -4.5 | -2.9 | ILS at 2.5 mg/kg (L1210 [22]): 33%; Activity (Mus musculus [23]): -1.5 g; Activity (Mus musculus [24]): -5.7 g; Activity (Mus musculus [25]): Non-toxic; half-life (Half life in mice): < 6 h |

Reference: ChEMBL document CHEMBL3244387, “Isolation, characterization, and properties of a labile hydrolysis product of the antitumor nucleoside, 5-azacytidine” (J Med Chem, 1978)
